Laboratory results from ChEMBL document CHEMBL1667739, “Pitiprolamide, a proline-rich dolastatin 16 analogue from the marine cyanobacterium Lyngbya majuscula from Guam” (J Nat Prod, 2011).

Experiments:
Type in all cases: functional
Settings in all cases: ATCC 25177, 288 h, read-out: DIZ
[1] = tested on: Mycobacterium tuberculosis; test: Antimycobacterial activity against Mycobacterium tuberculosis ATCC 25177 at 10 ug after 12 days by disc diffusion assay
In short: (§1)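 Compound dissolved in EtOH and loaded onto sterile filter-paper discs. Dried discs were placed on an inoculated agar plate and incubated 12 days at 37 °C. The diameter of the inhibition zone was then measured.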

[2] = tested on: Mycobacterium tuberculosis; test: Antimycobacterial activity against Mycobacterium tuberculosis ATCC 25177 at 1 ug after 12 days by disc diffusion assay; in short: as §1
[3] = tested on: Mycobacterium tuberculosis; test: Antimycobacterial activity against Mycobacterium tuberculosis ATCC 25177 at 5 ug after 12 days by disc diffusion assay; in short: as §1

Which results are given for `CN[C@@H]1[C@H](O[C@H]2[C@H](O[C@H]3[C@H](O)[C@@H](O)[C@H](N=C(N)N)[C@@H](O)[C@@H]3N=C(N)N)O[C@@H](C)[C@]2(O)C=O)O[C@@H](CO)[C@H](O)[C@H]1O` [STREPTOMYCIN]?
zone of inhibition at 10 µg/disc [1]: 40 mm; zone of inhibition at 1 µg/disc [2]: 0 mm; zone of inhibition at 5 µg/disc [3]: 30 mm
